For orientation: pKi means the Ki on a negative log10 scale, so that one unit is a factor of ten. In general, pIC50 refers to the IC50 on a negative log10 scale, so that one unit is a factor of ten. Read a high pIC50 as a low IC50.

Results on 22 molecules are retold here after ChEMBL document CHEMBL1153319, “Dancing of the second aromatic residue around the 6,8-diazabicyclo[3.2.2]nonane framework: influence on sigma receptor affinity and cytotoxicity” (J Med Chem, 2009).

pIC50, pKi: −log10 of the molar value.

Experiment [1] concerns the target Sigma non-opioid intracellular receptor 1 (Homo sapiens, UniProt Q99720). Briefly: Binding affinity to sigma 1 receptor. The gist of the method:
(§1)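 Guinea pig brain homogenate (about 75 µg protein) incubated with test compound, 2 nM [3H]-(+)-pentazocine (Kd 2.9 nM) in 50 mM Tris pH 7.4, 180 min at 37 °C. Nonspecific binding with 10 µM unlabeled (+)-pentazocine. Rapid filtration, water washes, solid scintillator counting. Ki by Cheng–Prusoff from six-concentration competition curves, triplicates, mean ± SEM of three experiments; single-point lines give inhibition at 1 µM.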

In the next experiment the test system is DAN-G. Briefly: Cytotoxicity against human DAN-G cells after 96 hrs by crystal violet staining. Type of experiment: functional, cell-based. An outline of the steps: (§2)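 Human tumour lines from DSMZ given a 20 µM primary screen for 96 h at 37 °C. Those cutting growth >50% versus untreated controls were then tested at 5 serial dilutions (DMSO stocks) for 96 h. Remaining cell density read by crystal violet staining. IC50 from least-squares dose-response fit using concentrations giving T/C 10–90%.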

The test system of another experiment is A-427. The experiment in a line: Cytotoxicity against human A427 cells after 96 hrs by crystal violet staining. Format: functional, cell-based. Particulars: A-427, 96 h. The gist of the method: as §2
In another experiment the test system is RT-4. Briefly: Cytotoxicity against human RT4 cells after 96 hrs by crystal violet staining. Format: functional, cell-based. Particulars: RT-4, 96 h. The gist of the method: as §2
Experiment [2] in a line: Displacement of [3H]1,3-ditolylguanine from sigma 2 receptor in rat liver membrane by solid scintillation analysis. Format: cell membranes. A general note: Displacement assays read how much labelled ligand stays bound in the presence of the test substance.
A further experiment relates to 5637. Briefly: Cytotoxicity against human 5637 cells after 96 hrs by crystal violet staining. Format: functional, cell-based. Particulars: Homo sapiens, 5637, 96 h. The gist of the method: as §2
The target of experiment [3] is Sigma non-opioid intracellular receptor 1 (Cavia porcellus, UniProt Q60492). Briefly: Displacement of [3H](+)-pentazocine from sigma 1 receptor in guinea pig brain membrane by scintillation analysis. Format: cell membranes.
Sequence of Sigma non-opioid intracellular receptor 1 (Cavia porcellus, UniProt Q60492) (Q60492 whole entry): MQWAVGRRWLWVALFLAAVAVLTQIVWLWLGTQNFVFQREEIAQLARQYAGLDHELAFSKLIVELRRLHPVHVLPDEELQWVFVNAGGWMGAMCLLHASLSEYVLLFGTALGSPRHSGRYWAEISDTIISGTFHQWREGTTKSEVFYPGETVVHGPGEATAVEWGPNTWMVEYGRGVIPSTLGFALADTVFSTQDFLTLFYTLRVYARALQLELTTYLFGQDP
In another experiment the test system is MCF7. Briefly: Cytotoxicity against human MCF7 cells after 96 hrs by crystal violet staining. Type of experiment: functional, cell-based. Particulars: MCF7, 96 h. An outline of the steps:
as §2

A short description of experiment [4]: Cytotoxicity against human LCLC-103H cells after 96 hrs by crystal violet staining. Format: functional, cell-based. An outline of the steps:
as §2

Experiment [5] is described as follows: Selectivity ratio of IC50 for sigma 2 receptor in rat liver membrane to IC50 for sigma 1 receptor in guinea pig brain membrane. Type of experiment: cell membranes.
The species entered for a further experiment is Rattus norvegicus. The experiment in a line: Displacement of [3H]1,3-ditolylguanine from sigma 2 receptor in rat liver membrane by solid scintillation analysis at 1 uM. Type of experiment: cell membranes.
Experiment [6] deals with Sigma non-opioid intracellular receptor 1 (Cavia porcellus) (UniProt Q60492). The experiment in a line: Displacement of [3H](+)-pentazocine from sigma 1 receptor in guinea pig brain membrane at 1 uM by scintillation analysis. Type of experiment: cell membranes. The gist of the method: as §1
Sequence of Sigma non-opioid intracellular receptor 1 (Cavia porcellus) (Q60492 whole entry): as above
The nature of experiment [7]: Selectivity for sigma 2 receptor in rat liver membrane over sigma 1 receptor in guinea pig brain membrane. Type of experiment: cell membranes.

Sequence of Sigma non-opioid intracellular receptor 1 (Homo sapiens, UniProt Q99720) (Q99720 whole entry): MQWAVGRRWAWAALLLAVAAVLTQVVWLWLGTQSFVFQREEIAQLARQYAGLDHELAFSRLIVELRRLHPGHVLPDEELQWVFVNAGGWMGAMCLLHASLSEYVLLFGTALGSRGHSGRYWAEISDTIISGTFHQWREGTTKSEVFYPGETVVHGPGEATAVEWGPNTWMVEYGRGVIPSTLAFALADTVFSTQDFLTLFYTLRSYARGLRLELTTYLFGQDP

The molecule `COc1ccc(CN2CC3CCC(=O)C2CN3Cc2ccccc2)cc1` (centres undefined) showed a pKi in [1] of 7.28.

`C=CCN1CC2[C@@H](O)CCC1CN2Cc1ccc(OC)cc1` (some centres undefined): in experiment [1], the pKi is 5.65.

In the case of `C=CCN1C[C@H]2/C(=C\c3ccccc3)CC[C@@H]1CN2Cc1ccc(OC)cc1`, the negative logarithm of the IC50 (pIC50) in the experiment with DAN-G is 5.01; in the experiment on A-427 it was 5.41; in the experiment on RT-4, 4.85; in the experiment on 5637, 4.96; in the experiment on MCF7, 5.14; in [4] it was 4.75. Besides, the pKi was 6.25 in experiment [2] and 6.98 in experiment [3]. The Ratio IC50 in experiment [5] worked out at 5.

As for `COc1ccc(CN2C[C@H]3C(c4ccccc4)CC(=O)[C@@H]2CN3Cc2ccccc2)cc1` (single isomer, unassigned; form 2), the Activity in the experiment listed under Rattus norvegicus came out at 0%; in experiment [6], 14%.

With `C=CCN1C[C@@H]2c3[nH]c4ccc(OC)cc4c3C[C@H]1CN2Cc1ccc(OC)cc1`, the Activity in the experiment filed under Rattus norvegicus was determined as 0%. For the same molecule, the pIC50 with DAN-G was less than 4.70; with A-427, 4.88; in the experiment on RT-4 it was less than 4.70; with 5637, 4.97; with MCF7, 4.59; in experiment [4], less than 4.70. Moreover, in experiment [3], the pKi was 4.98.

For `COc1ccc(CN2C[C@@H]3[C@H](c4ccccc4)CC(=O)[C@H]2CN3Cc2ccccc2)cc1`, the Activity in the experiment listed under Rattus norvegicus was 0%; in [6], 17%. The pIC50 was 4.79 in the experiment on DAN-G; 4.99 in the experiment on A-427; 4.69 in the experiment with RT-4; 4.74 in the experiment with 5637; 4.71 in the experiment on MCF7; less than 4.70 in experiment [4].

`C=CCN1C[C@H]2[C@@H](Oc3ccccc3)CC[C@@H]1CN2Cc1ccc(OC)cc1`: the pIC50 in the experiment on DAN-G was 4.97; in the experiment on A-427, 5.20; in the experiment on RT-4, 4.75; in the experiment with 5637, 5.01; in the experiment on MCF7, 5.03; in experiment [4], less than 4.70. Further, the pKi in experiment [2] is 6.06. Moreover, the Activity in experiment [6] was 29%.

In the case of `C=CCN1C[C@H]2N(Cc3ccc(OC)cc3)C[C@@H]1CC[C@]21Cc2ccccc2CO1`, the Activity in the experiment filed under Rattus norvegicus was determined as 58%; in experiment [6], 36%.

Consider `C=CCN1CC2C(=O)CCC1CN2Cc1ccc(OC)cc1` (centres undefined), for which the negative-log Ki (pKi) in experiment [1] is 5.80.

In the case of `C=CCN1C[C@H]2[C@H](OCc3ccccc3)CC[C@@H]1CN2Cc1ccc(OC)cc1`, the pIC50 in the experiment on DAN-G is 4.90; in the experiment on A-427, 5.34; in the experiment on RT-4, 4.84; with 5637, 4.95; in the experiment on MCF7, 5.04; in [4] it was 4.70. In addition, the values for the pKi in [2] and in experiment [3] were 5.19 and 7.04, respectively. The Ratio IC50 in experiment [5] came to 70.

Take `CCCN1CC2C(=O)C[C@@H](c3ccccc3)C1CN2Cc1ccc(OC)cc1` (some centres undefined): the Activity turned out to be 11% in the experiment filed under Rattus norvegicus and 40% in experiment [6]. In addition, the pIC50 (in the experiment on DAN-G; with A-427; in the experiment on RT-4; with 5637; with MCF7; in experiment [4]) was less than 4.70 throughout.

Take `C=CCN1C[C@@H]2[C@H](OCc3ccccc3)CC[C@H]1CN2Cc1ccc(OC)cc1OC`: the negative-log IC50 (pIC50) was 5.34 with DAN-G; 5.45 in the experiment on A-427; 5.07 in the experiment on RT-4; 5.33 with 5637; 5.24 with MCF7; 4.95 in [4]. Besides, the pKi in experiment [2] is 6.40. The fold change (FC) in experiment [7] came out at 5. This molecule displayed an Activity in experiment [6] of 20%.

Regarding `C=CCN1C[C@@H]2[C@H](Oc3ccccc3)CC[C@H]1CN2Cc1ccc(OC)cc1`, the pIC50 in the experiment on DAN-G was 4.80; in the experiment on A-427 it was 5.23; in the experiment on RT-4 it was 4.72; in the experiment on 5637, 4.85; in the experiment on MCF7 it was 4.90; in [4] it was less than 4.70. For the same molecule, the figures for the negative logarithm of the Ki (pKi) in experiment [2] and in experiment [3] were 6.32 and 5.67, respectively. This molecule registered a fold change (FC) in [7] of 5.

In the case of `C=CCN1C[C@H]2c3[nH]c4ccccc4c3C[C@@H]1CN2Cc1ccc(OC)cc1`, the Activity in the experiment filed under Rattus norvegicus amounted to 0%; in [6], 7%. The pIC50 (in the experiment with RT-4; in experiment [4]) was less than 4.70 in each case.

Turning to `COc1ccc(CN2C[C@@H]3[C@@H](c4ccccc4)CC(=O)[C@H]2CN3Cc2ccccc2)cc1`, the Activity was 0% in the experiment filed under Rattus norvegicus and 8% in experiment [6]. The pIC50 (in the experiment on DAN-G; in experiment [4]) was less than 4.70 in each case.

`COc1ccc(CN2CCN(Cc3ccccc3)[C@@H](CO)C2)cc1` had a pKi in experiment [1] of 7.92.

With `COc1ccc(CN2C[C@H]3C(c4ccccc4)CC(=O)[C@@H]2CN3Cc2ccccc2)cc1` (single isomer, unassigned; form 1), the Activity in the experiment listed under Rattus norvegicus was 0%; in [6], 25%.

On to `C=CCN1C[C@H]2c3[nH]c4ccccc4c3C[C@@H]1CN2Cc1ccc(OC)cc1OC`, for which the negative-log IC50 (pIC50) in the experiment with DAN-G is 5.22; with A-427, 5.19; in the experiment on RT-4, 5.10; in the experiment on 5637 it was 4.90; with MCF7, 5.30; in experiment [4], 5.06. In [2], this molecule had a pKi of 5.49. For the same molecule, the Activity in [6] amounted to 11%.

Take `C=CCN1C[C@H]2c3[nH]c4ccc(OC)cc4c3C[C@@H]1CN2Cc1ccc(OC)cc1`: the Activity in the experiment listed under Rattus norvegicus was 44%; in experiment [6], 37%. The pIC50 is less than 4.70 with DAN-G; 4.81 in the experiment with A-427; less than 4.70 in the experiment with RT-4; 4.79 with 5637; less than 4.70 with MCF7; less than 4.70 in experiment [4].

`C=CCN1C[C@@H]2[C@H](Oc3ccccc3)CC[C@H]1CN2Cc1ccc(OC)cc1OC`: the pIC50 with DAN-G is 4.90; in the experiment on A-427 it was 5.15; in the experiment with RT-4 it was 4.82; in the experiment on 5637, 4.93; in the experiment on MCF7, 5.04; in experiment [4], less than 4.70. For the same molecule, the negative-log Ki (pKi) in experiment [2] was 6.33; in [3], 5.39. Moreover, the fold change (FC) in experiment [7] turned out to be 5.

Take `CCCN1CC2C(=O)C[C@H](c3ccccc3)C1CN2Cc1ccc(OC)cc1` (some centres undefined): the Activity turned out to be 10% in the experiment listed under Rattus norvegicus and 3% in [6]. For the same molecule, the pIC50 (with DAN-G; in the experiment on RT-4; in [4]) was less than 4.70 in each case.

`C=CCN1C[C@@H]2c3[nH]c4ccccc4c3C[C@H]1CN2Cc1ccc(OC)cc1`: the pIC50 with DAN-G was 5.11; with A-427, 4.91; in the experiment with RT-4, 4.95; in the experiment with 5637, 4.95; with MCF7, 4.65; in [4], 4.89. Also, in [2], the pKi is 4.63. Besides, the Activity in [6] was determined as 44%.
